ChEMBL document CHEMBL1125311, “Inhibition of human leukocyte elastase. 4. Selection of a substituted cephalosporin (L-658,758) as a topical aerosol” (J Med Chem, 1992)

Columns and labels:
[1] = target: T1, Cathepsin G (Homo sapiens) (UniProt P08311); assay: Inhibitory activity against Cathepsin G at 10 min (48 mM conc)using t-Boc-Tyr-ONp as substrate
T1 sequence (whole entry): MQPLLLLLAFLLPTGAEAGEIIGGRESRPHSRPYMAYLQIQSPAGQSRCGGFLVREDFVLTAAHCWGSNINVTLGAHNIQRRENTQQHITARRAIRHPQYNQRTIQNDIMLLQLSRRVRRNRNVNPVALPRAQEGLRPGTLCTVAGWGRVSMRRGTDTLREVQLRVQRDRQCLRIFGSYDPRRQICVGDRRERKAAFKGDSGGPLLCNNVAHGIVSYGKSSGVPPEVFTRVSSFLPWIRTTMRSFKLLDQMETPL

[2] = Partion ratio of the compound; format: ADME
Papain (Carica papaya) = target: T2, Papain (Carica papaya) (UniProt P00784); assay: Inhibitory activity against Papain at 10 min (48 mM conc)
T2 sequence (whole entry): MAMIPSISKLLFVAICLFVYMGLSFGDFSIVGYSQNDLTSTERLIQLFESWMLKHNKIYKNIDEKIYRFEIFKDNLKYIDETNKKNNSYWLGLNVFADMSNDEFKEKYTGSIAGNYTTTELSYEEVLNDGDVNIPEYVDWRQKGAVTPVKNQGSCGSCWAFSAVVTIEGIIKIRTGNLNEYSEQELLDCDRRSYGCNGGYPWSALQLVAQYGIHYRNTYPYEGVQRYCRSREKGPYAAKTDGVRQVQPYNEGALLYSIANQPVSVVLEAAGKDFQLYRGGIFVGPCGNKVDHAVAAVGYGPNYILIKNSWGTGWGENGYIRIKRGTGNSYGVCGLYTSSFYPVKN
How it was run: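 Papain activity was read at 410 nm as p-nitroanilide release from benzoyl-Arg-p-nitroanilide, in pH 7.5 TES with 0.001 M EDTA, 0.005 M Cys and 10% DMSO. Percent inhibition was taken at 10 min.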

[3] = target: T3, Neutrophil elastase (Homo sapiens) (UniProt P08246)
T3 sequence (whole entry): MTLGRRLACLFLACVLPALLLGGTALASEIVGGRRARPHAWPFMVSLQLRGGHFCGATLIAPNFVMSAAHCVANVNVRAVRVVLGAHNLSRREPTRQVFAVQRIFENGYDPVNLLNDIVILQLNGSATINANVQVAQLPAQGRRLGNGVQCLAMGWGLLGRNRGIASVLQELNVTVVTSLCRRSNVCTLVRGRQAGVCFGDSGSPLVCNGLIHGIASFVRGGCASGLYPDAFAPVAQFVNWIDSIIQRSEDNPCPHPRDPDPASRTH

[4] = Inhibition of elastin solubilization; format: functional
Cricetinae gen. sp. [5] = assay: Compound was evaluated in vivo for inhibition of HLE-induced hemorrhage in hamster lung at 10 microg 30 min after administration prior to HLE; format: functional, Cricetulus griseus
How it was run: (§1)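 Hamster, intratracheal dosing of compound (per animal) 30 min before IT instillation of 50 μg HLE (50 units in Experimental); hemorrhage read 3 h later: lungs lavaged with saline, hemoglobin in lavage measured at 414 nm. Percent inhibition from drug-treated vs vehicle-treated hemorrhage; three animals per dose and time. Titration at 100, 30, 10, 3 μg/animal gives ED50.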

Cricetinae gen. sp. [6] = assay: Compound was evaluated in vivo for inhibition of HLE-induced hemorrhage in hamster lung at 200 microg 1 hr after administration prior to HLE; format: functional, Cricetulus griseus
How it was run: (§2)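 Hamster duration protocol: 200 μg/animal given intratracheally 60, 120, 180 or 240 min before IT HLE instillation; hemorrhage scored after 3 h as hemoglobin (414 nm) in saline lung lavage, relative to vehicle-treated animals; three animals per point. T50 taken as time at which 50% inhibition is still obtained.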

Cricetinae gen. sp. [7] = assay: Inhibitory activity against Human Leukocyte Elastase by Lung Hemorrhage assay (Effective dose at 15 microg); format: functional, Cricetulus griseus
Cricetinae gen. sp. [8] = assay: Compound was evaluated in vivo for inhibition of HLE-induced hemorrhage in hamster lung at 200 microg 2 hr after administration prior to HLE; format: functional, Cricetulus griseus
How it was run: as §2

Cricetinae gen. sp. [9] = assay: Compound was evaluated in vivo for inhibition of HLE-induced hemorrhage in hamster lung at 200 microg 4 hr after administration prior to HLE; format: functional, Cricetulus griseus
How it was run: as §2

Cricetinae gen. sp. [10] = assay: Compound was evaluated in vivo for inhibition of HLE-induced hemorrhage in hamster lung at 200 microg 3h after administration prior to HLE; format: functional, Cricetulus griseus
How it was run: as §2

Cricetinae gen. sp. [11] = assay: Inhibition of lung hemorrhage at 200 ug/animal; format: functional, Cricetulus griseus
How it was run: as §2

[12] = target: Prothrombin (Homo sapiens) (UniProt P00734); assay: Inhibitory activity against Thrombin at 10 min (48 mM conc)
How it was run: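 Human thrombin was assayed colorimetrically with 0.2 mM Tosyl-Gly-Pro-Arg-p-nitroanilide as substrate. Percent inhibition was read at 10 min.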

[13] = Half-life value of the compound.; format: ADME
How it was run: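 Chemical stability: compound dissolved at 1 mg/mL in 0.5 M MOPS, pH 8.0, held at 25 °C in capped vial; aliquots quenched in 2% aqueous TFA and analysed by reverse-phase HPLC over one to two half-lives. Peak areas fit to first-order decay F(t)=A/2^(t/t1/2) to give t1/2.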

Homo sapiens [14] = species: Homo sapiens; assay: Inhibitory activity against Clotting cascade at 10 min (240 nM conc); format: functional
How it was run: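 Whole clotting cascade tested with compound at 240 nM; percent inhibition at 10 min.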

Homo sapiens [15] = species: Homo sapiens; assay: Inhibitory activity against Complement cascade at 10 min (120 mM conc); format: functional
[16] = target: Plasminogen (Homo sapiens) (UniProt P00747); assay: Inhibitory activity against Plasmin at 10 min (48 mM conc) using 0.2 mM Tosyl-Gly-Pro-Arg-p-nitroanilide as substrate
How it was run: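 Human plasmin run under the same conditions as the HLE assay, with 0.2 mM Tosyl-Gly-Pro-Arg-p-nitroanilide as substrate. Inhibitor at 48 mM (so in the source). Percent inhibition read at 10 min.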

[17] = target: T4, Thermolysin (Bacillus thermoproteolyticus) (UniProt P00800); assay: Inhibitory activity against Thermolysin at 10 min (48 mM conc)
T4 sequence (whole entry): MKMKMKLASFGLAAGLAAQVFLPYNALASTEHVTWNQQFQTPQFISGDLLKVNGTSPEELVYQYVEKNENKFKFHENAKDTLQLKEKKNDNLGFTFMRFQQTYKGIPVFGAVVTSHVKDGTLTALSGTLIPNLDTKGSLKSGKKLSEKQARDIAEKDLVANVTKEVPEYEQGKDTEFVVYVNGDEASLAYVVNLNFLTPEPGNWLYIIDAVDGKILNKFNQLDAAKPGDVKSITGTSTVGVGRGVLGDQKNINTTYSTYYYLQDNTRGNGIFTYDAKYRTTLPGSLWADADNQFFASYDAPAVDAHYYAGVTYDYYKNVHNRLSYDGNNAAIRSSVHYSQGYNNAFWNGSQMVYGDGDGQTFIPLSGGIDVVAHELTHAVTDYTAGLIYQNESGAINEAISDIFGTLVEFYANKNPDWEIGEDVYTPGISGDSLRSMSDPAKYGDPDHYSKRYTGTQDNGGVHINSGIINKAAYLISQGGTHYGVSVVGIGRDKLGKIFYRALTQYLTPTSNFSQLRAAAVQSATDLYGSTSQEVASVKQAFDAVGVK
How it was run: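 Thermolysin cleaved 0.2 mM Suc-Ala-Ala-Phe-AMC in pH 7.5 TES with excess leucine aminopeptidase. Released 7-amino-4-methylcoumarin was read by fluorescence (ex 383, em 455). Percent inhibition was taken at 10 min.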

Neutrophil elastase = target: T5, Neutrophil elastase (Homo sapiens, UniProt P08246); assay: Inhibitory activity against HLE at 10 min (48 mM conc)
T5 sequence (P08246 whole entry): T3 sequence (whole entry)

Cricetinae gen. sp. [18] = assay: Compound was evaluated in vivo for inhibition of HLE-induced hemorrhage in hamster lung at 100 microg 30 min after administration prior to HLE; format: functional, Cricetulus griseus
How it was run: as §1

Cricetinae gen. sp. [19] = assay: Compound was evaluated in vivo for inhibition of HLE-induced hemorrhage in hamster lung at 30 microg 30 min after administration prior to HLE; format: functional, Cricetulus griseus
How it was run: as §1

Rattus norvegicus = species: Rattus norvegicus; assay: Inhibition of lung hemorrhage caused by elastase in an acute reverse passive Arthus reaction in rat at 250 ug/animal (ED50=55 ug); format: functional
Cricetinae gen. sp. [20] = assay: Inhibitory activity against Human Leukocyte Elastase by Lung Hemorrhage assay; format: functional, Cricetulus griseus
Pepsin A (Homo sapiens) = Pepsin A (Homo sapiens) (UniProt P0DJD9); assay: Inhibitory activity against Pepsin at 48 mM for 10 min
How it was run: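 Pepsin activity was tracked at 310 nm as hydrolysis of 1 mM Phe-Gly-His-p-NO2-Phe-Phe-Ala-OMe in 0.04 M formate buffer at pH 4.0. Percent inhibition was read at 10 min.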

Cricetinae gen. sp. [21] = assay: Compound was evaluated in vivo for inhibition of HLE-induced hemorrhage in hamster lung at 100 microg, 90 min after administration; format: functional, Cricetulus griseus
Cricetinae gen. sp. [22] = assay: Compound was evaluated in vivo for inhibition of HLE-induced hemorrhage in hamster lung at 100 microg, 30 min after administration; format: functional, Cricetulus griseus
How it was run: as §1

Cricetinae gen. sp. [23] = assay: Compound was evaluated in vivo for inhibition of HLE-induced hemorrhage in hamster lung at 200 microg, 4 hr after administration prior to HLE; format: functional, Cricetulus griseus
How it was run: as §2

Cricetinae gen. sp. [24] = assay: Compound was evaluated in vivo for inhibition of HLE-induced hemorrhage in hamster lung at 200 microg, 2 hr after administration prior to HLE; format: functional, Cricetulus griseus
How it was run: as §2

Cricetinae gen. sp. [25] = assay: Compound was evaluated in vivo for inhibition of HLE-induced hemorrhage in hamster lung at 200 microg, 3h after administration prior to HLE; format: functional, Cricetulus griseus
How it was run: as §2

Cricetinae gen. sp. [26] = assay: Compound was evaluated in vivo for inhibition of HLE-induced hemorrhage in hamster lung at 30microg, 30 min after administration prior to HLE; format: functional, Cricetulus griseus
How it was run: as §1

Cricetinae gen. sp. [27] = assay: Compound was evaluated in vivo for inhibition of HLE-induced hemorrhage in hamster lung at 100 microg, 30 min after administration prior to HLE; format: functional, Cricetulus griseus
How it was run: as §1

Cricetinae gen. sp. [28] = assay: Compound was evaluated in vivo for inhibition of HLE-induced hemorrhage in hamster lung at 10microg, 30 min after administration prior to HLE; format: functional, Cricetulus griseus
How it was run: as §1

Cricetinae gen. sp. [29] = assay: Compound was evaluated in vivo for lung hemorrhage inhibitory activity at 200 microg, 1 hr after administration prior to HLE; format: functional, Cricetulus griseus
How it was run: as §2

Pepsin A (Homo sapiens), sequence (P0DJD9 63-388 limits assumed): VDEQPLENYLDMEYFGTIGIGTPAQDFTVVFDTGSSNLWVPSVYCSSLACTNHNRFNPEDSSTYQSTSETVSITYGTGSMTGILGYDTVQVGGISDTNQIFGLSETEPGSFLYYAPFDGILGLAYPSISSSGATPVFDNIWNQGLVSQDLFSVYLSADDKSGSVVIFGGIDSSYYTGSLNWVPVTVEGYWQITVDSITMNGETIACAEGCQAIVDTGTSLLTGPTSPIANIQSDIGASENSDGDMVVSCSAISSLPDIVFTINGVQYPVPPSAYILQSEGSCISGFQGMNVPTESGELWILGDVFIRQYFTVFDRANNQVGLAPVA
Plasminogen (Homo sapiens), sequence (P00747 97-580 limits assumed): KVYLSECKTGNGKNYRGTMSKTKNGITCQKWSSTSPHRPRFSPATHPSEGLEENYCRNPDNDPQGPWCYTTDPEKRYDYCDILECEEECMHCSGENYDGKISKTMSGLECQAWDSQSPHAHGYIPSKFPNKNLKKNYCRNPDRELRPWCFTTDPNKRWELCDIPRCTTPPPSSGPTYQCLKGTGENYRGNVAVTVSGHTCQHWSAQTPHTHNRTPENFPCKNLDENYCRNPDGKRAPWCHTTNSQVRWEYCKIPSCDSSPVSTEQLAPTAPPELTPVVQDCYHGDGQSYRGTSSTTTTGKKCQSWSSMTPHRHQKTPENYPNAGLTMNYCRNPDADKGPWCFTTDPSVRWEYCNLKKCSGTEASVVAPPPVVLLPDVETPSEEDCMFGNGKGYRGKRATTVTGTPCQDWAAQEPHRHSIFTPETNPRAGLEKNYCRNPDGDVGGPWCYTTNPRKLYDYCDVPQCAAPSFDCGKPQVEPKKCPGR
Plasminogen (Homo sapiens), sequence (P00747 581-810 limits assumed): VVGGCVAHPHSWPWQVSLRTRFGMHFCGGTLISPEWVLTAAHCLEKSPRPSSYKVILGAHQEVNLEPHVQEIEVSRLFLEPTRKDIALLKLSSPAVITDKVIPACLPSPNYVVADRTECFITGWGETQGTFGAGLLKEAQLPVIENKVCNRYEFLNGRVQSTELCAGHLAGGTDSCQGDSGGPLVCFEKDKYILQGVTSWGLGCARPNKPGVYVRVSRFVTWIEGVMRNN

**Q.** Which inhibition [1] does the source give for `CO[C@H]1C(=O)N2C(C(=O)N3CCC[C@H]3C(=O)O)=C(COC(C)=O)CS(=O)(=O)[C@H]12` here?
**A.** 18%

**Q.** What about the Partition ratio [2] of the same compound?
**A.** 2

**Q.** What about the inhibition (Papain (Carica papaya)) of the same compound?
**A.** 0%

**Q.** And the k obs / 1 [3]?
**A.** 3800 M⁻¹ s⁻¹

**Q.** And the IC50 [4]?
**A.** 0.5 µM

**Q.** What about the Inhibition (Cricetinae gen. sp. [5]) of the same compound?
**A.** 77%

**Q.** And the Inhibition (Cricetinae gen. sp. [6])?
**A.** 99%

**Q.** What about the ED50 (Cricetinae gen. sp. [7]) of the same compound?
**A.** 30 µg

**Q.** And the Inhibition (Cricetinae gen. sp. [8])?
**A.** 97%

**Q.** What about the Inhibition (Cricetinae gen. sp. [9]) of the same compound?
**A.** 32%

**Q.** What about the Inhibition (Cricetinae gen. sp. [10]) of the same compound?
**A.** 78%

**Q.** What about the T50 (Cricetinae gen. sp. [11]) of the same compound?
**A.** 185 min

**Q.** And the inhibition [12]?
**A.** 0%

**Q.** What about the half-life [13] of the same compound?
**A.** 21 h

**Q.** What about the Inhibition (Homo sapiens [14]) of the same compound?
**A.** -8%

**Q.** What about the Inhibition (Homo sapiens [15]) of the same compound?
**A.** 6%

**Q.** And the inhibition [16]?
**A.** 14%

**Q.** What about the inhibition [17] of the same compound?
**A.** 0%

**Q.** And the Ki (Neutrophil elastase)?
**A.** 1.7 µM

**Q.** And the Inhibition (Cricetinae gen. sp. [18])?
**A.** 93%

**Q.** And the Inhibition (Cricetinae gen. sp. [19])?
**A.** 86%

**Q.** And the Inhibition (Rattus norvegicus)?
**A.** 87%

**Q.** And the Inhibition (Cricetinae gen. sp. [20])?
**A.** 70%

**Q.** And the inhibition (Pepsin A (Homo sapiens))?
**A.** 0%

**Q.** Which Inhibition (Cricetinae gen. sp. [21]) does the source give for `CO[C@H]1C(=O)N2C(C(=O)OC(C)(C)C)=C(COC(=O)N[C@@H](Cc3ccccc3)C(=O)O)CS(=O)(=O)[C@H]12` here?
**A.** 10%

**Q.** And the Inhibition (Cricetinae gen. sp. [22])?
**A.** 87%

**Q.** What about the k obs / 1 [3] of the same compound?
**A.** 63900 M⁻¹ s⁻¹

**Q.** What does the source list for `CO[C@H]1C(=O)N2C(C(=O)N3CC(O)CC3C(=O)O)=C(COC(C)=O)CS(=O)(=O)[C@H]12` (stereo not given in full)?
**A.** Inhibition (Cricetinae gen. sp. [23]): 17%; Inhibition (Cricetinae gen. sp. [24]): 81%; k obs / 1 [3]: 900 M⁻¹ s⁻¹; Inhibition (Cricetinae gen. sp. [25]): 4%; Inhibition (Cricetinae gen. sp. [26]): 95%; Inhibition (Cricetinae gen. sp. [27]): 98%; Inhibition (Cricetinae gen. sp. [28]): 78%; Inhibition (Cricetinae gen. sp. [29]): 86%
